# Columns and labels:
# Type in all cases: functional
# [1] = Free radical scavenging activity assessed as inhibition of DPPH radical generation at 25 ug
# How it was run: (§1)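 Brand-Williams method: 1 mL sample at […] per mL mixed with 2 mL of 0.2 mM methanolic DPPH. Stood 30 min at room temperature, then absorbance read at 517 nm. % scavenging calculated relative to 0.2 mM DPPH control without sample.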
# [2] = Free radical scavenging activity assessed as inhibition of DPPH radical generation at 50 ug; how it was run: as §1
# [3] = Free radical scavenging activity assessed as inhibition of DPPH radical generation at 100 ug; how it was run: as §1
# [4] = Free radical scavenging activity assessed as inhibition of hydroxyl radical generation at 100 ug by Fenton reaction method
# [5] = Free radical scavenging activity assessed as inhibition of superoxide anion generation at 100 ug
# [6] = Free radical scavenging activity assessed as inhibition of nitric oxide generation at 100 ug
# Rattus norvegicus [7] = assay: Antiinflammatory activity in Wistar albino rat assessed as inhibition of carrageenan-induced paw edema dosed at 20 mg/kg in plantar region of paw administered 30 mins before carrageenan challenge measured 0.5 hrs post carrageenan-induced inflammation
# How it was run: (§2)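 Wistar albino rats of either sex, 180–250 g, fasted 12 h before and during testing. Test compounds at 20 mg/kg given 30 min before carrageenan (0.1 mL of 1% w/v) injected into the plantar paw; diclofenac 20 mg/kg as reference. Paw volume by plethysmography at 30–180 min. % inhibition = (1 − Vt/Vc) × 100 against control edema; mean ± SEM, n = 6.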
# Rattus norvegicus [8] = assay: Antiinflammatory activity in Wistar albino rat assessed as inhibition of carrageenan-induced paw edema dosed at 20 mg/kg in plantar region of paw administered 30 mins before carrageenan challenge measured 1 hr post carrageenan-induced inflammation; how it was run: as §2
# Rattus norvegicus [9] = assay: Antiinflammatory activity in Wistar albino rat assessed as inhibition of carrageenan-induced paw edema dosed at 20 mg/kg in plantar region of paw administered 30 mins before carrageenan challenge measured 1.5 hrs post carrageenan-induced inflammation; how it was run: as §2
# Rattus norvegicus [10] = assay: Antiinflammatory activity in Wistar albino rat assessed as inhibition of carrageenan-induced paw edema dosed at 20 mg/kg in plantar region of paw administered 30 mins before carrageenan challenge measured 2 hrs post carrageenan-induced inflammation; how it was run: as §2
# Rattus norvegicus [11] = assay: Antiinflammatory activity in Wistar albino rat assessed as inhibition of carrageenan-induced paw edema dosed at 20 mg/kg in plantar region of paw administered 30 mins before carrageenan challenge measured 2.5 hrs post carrageenan-induced inflammation; how it was run: as §2
# Rattus norvegicus [12] = assay: Antiinflammatory activity in Wistar albino rat assessed as inhibition of carrageenan-induced paw edema dosed at 20 mg/kg in plantar region of paw administered 30 mins before carrageenan challenge measured 3 hrs post carrageenan-induced inflammation; how it was run: as §2
# Mus musculus [13] = assay: Analgesic activity in Swiss albino mouse assessed as increase in reaction time at 10 mg/kg, ip measured 30 mins post dose by tail immersion method; details: route intraperitoneal
# How it was run: (§3)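 Tail immersion in Swiss albino mice, 6 per group, heat as pain source. Tail tip dipped in a thermostatic bath held at 55 °C. Basal reaction time noted before treatment. Test compounds at 10 mg/kg i.p., with pentazocine as reference. Reaction time read at 30, 60 and 90 min, given as mean ± SEM with % increase over basal.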
# Mus musculus [14] = assay: Analgesic activity in Swiss albino mouse assessed as increase in reaction time at 10 mg/kg, ip measured 60 mins post dose by tail immersion method; details: route intraperitoneal; how it was run: as §3
# Mus musculus [15] = assay: Analgesic activity in Swiss albino mouse assessed as increase in reaction time at 10 mg/kg, ip measured 90 mins post dose by tail immersion method; details: route intraperitoneal; how it was run: as §3
SMILES,inhibition [1] [%],inhibition [2] [%],inhibition [3] [%],inhibition [4] [%],inhibition [5] [%],inhibition [6] [%],inhibition in vivo at 20 mg/kg (Rattus norvegicus [7]) [%],inhibition in vivo at 20 mg/kg (Rattus norvegicus [8]) [%],inhibition in vivo at 20 mg/kg (Rattus norvegicus [9]) [%],inhibition in vivo at 20 mg/kg (Rattus norvegicus [10]) [%],inhibition in vivo at 20 mg/kg (Rattus norvegicus [11]) [%],inhibition in vivo at 20 mg/kg (Rattus norvegicus [12]) [%],Activity (Mus musculus [13]) [%],Activity (Mus musculus [14]) [%],Activity (Mus musculus [15]) [%]
Cc1ccc([C@H]2CC(c3ccc(Cl)cc3)=NN2c2ncc(Br)cn2)cc1,54.4,71.8,80,63.2,43.8,38.1,–,–,–,–,–,–,–,–,–
Brc1ccc([C@H]2CC(c3ccccc3)=NN2c2ncc(Br)cn2)cc1,65.4,79.6,93.4,86.8,62.1,47.6,64,68,74,74,78,76,25.76,62.01,59.39
CC(C)=CCN1CC[C@@]2(C)c3cc(O)ccc3C[C@@H]1[C@@H]2C (relative stereo),–,–,–,–,–,–,–,–,–,–,–,–,25.7,45.79,67.28
Cc1ccc([C@H]2CC(c3ccc(Br)cc3)=NN2c2ncc(Br)cn2)cc1,55.3,66.3,69.3,71.5,50.2,33.7,–,–,–,–,–,–,–,–,–
Clc1ccc(C2=NN(c3ncc(Br)cn3)[C@@H](c3ccccc3)C2)cc1,62.7,76.5,90.5,82.6,42.6,39.1,60,71,71,73,70,75,37.62,70.79,84.65
Clc1ccc(C2=NN(c3ncc(Br)cn3)[C@@H](c3ccc(Cl)cc3)C2)cc1,54.5,69.2,78.3,69.4,38.6,31.4,–,–,–,–,–,–,–,–,–
O=[N+]([O-])c1ccc([C@H]2CC(c3ccccc3)=NN2c2ncc(Br)cn2)cc1,54.5,64.7,75.6,79.2,42.2,32.1,–,–,–,–,–,–,–,–,–
COc1ccc([C@H]2CC(c3ccc(Cl)cc3)=NN2c2ncc(Br)cn2)cc1,68.5,79.4,89.8,81.6,58.7,46.2,58,62,64,70,69,73,28.97,39.25,71.96
Clc1ccc(C2=NN(c3ncc(Br)cn3)[C@@H](c3ccc(Br)cc3)C2)cc1,52.2,67.3,78.5,70.6,24.6,38.1,–,–,–,–,–,–,–,–,–
Cc1cc(C(C)(C)C)c(O)c(C(C)(C)C)c1,65.9,79.4,93.2,87,64,43.2,–,–,–,–,–,–,–,–,–
Clc1ccc([C@H]2CC(c3ccccc3)=NN2c2ncc(Br)cn2)cc1,60.1,78.1,93.5,87.9,60,43.3,61,70,71,76,72,78,29.71,72.16,78.31
Cc1ccc([C@H]2CC(c3ccccc3)=NN2c2ncc(Br)cn2)cc1,67.5,79.2,94.1,89.1,59.1,56.1,63,68,71,69,72,79,16.51,73.66,65.63
Clc1ccc([C@H]2CC(c3ccc(Br)cc3)=NN2c2ncc(Br)cn2)cc1,56.8,68.2,78.9,66.3,38.9,40.2,–,–,–,–,–,–,–,–,–
O=C(O)Cc1ccccc1Nc1c(Cl)cccc1Cl [DICLOFENAC],–,–,–,–,–,–,61,69,67,78,71,80,–,–,–
Brc1ccc(C2=NN(c3ncc(Br)cn3)[C@@H](c3ccc(Br)cc3)C2)cc1,51.5,69.7,78.2,71.4,52.5,23.8,–,–,–,–,–,–,–,–,–

# From ChEMBL document CHEMBL2062410, “Synthesis, characterization and pharmacological study of 4,5-dihydropyrazolines carrying pyrimidine moiety” (2012)
